According to ChEMBL document CHEMBL1148860, “A non-toxic Hsp90 inhibitor protects neurons from Abeta-induced toxicity” (Bioorg Med Chem Lett, 2007):
Calls of active or inactive are those of the source. The calls are words filed in the database; no cut-off is given here.

What was measured:
SK-BR-3 [1] = assay: Antiproliferative activity against SKBR3 cells upto 100 uM; type: functional, cell-based; settings: Homo sapiens
How it was run: (§1)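 MCF-7 and SkBr3 cells incubated with compound over a range of concentrations up to 100 µM. Viable cells quantitated by MTS/PMS assay. Triplicate wells per experiment, three independent experiments; IC50 from dose–response, values as means ± SE.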

MCF7 [2] = assay: Antiproliferative activity against MCF7 cells upto 100 uM; type: functional, cell-based; settings: Homo sapiens; how it was run: as §1
Cortical neurone [3] = assay: Inhibition of beta-amyloid (1-42)-induced toxicity in embryonic rat brain primary cortical neurons after 48 hrs; type: functional, tissue-based
How it was run: (§2)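 Primary cortical neurons pretreated with compound at a series of concentrations, then challenged with Aβ25–35 (10 µM), or Aβ1–42 in fewer cultures. Neurons labelled with calcein-AM (live) and propidium iodide (dead) and counted in several fields by fluorescence microscopy. EC50 taken from percentage survival.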

Cortical neurone [4] = assay: Inhibition of beta-amyloid (25-35)-induced toxicity in embryonic rat brain primary cortical neurons after 48 hrs; type: functional, tissue-based; how it was run: as §2
Cerebral cortex neuron [5] = assay: Increase in Hsp70 level in rat primary cortical neurons at 0.2 uM after 48 hrs; type: functional, cell-based
How it was run: (§3)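 Primary cortical neurons incubated 48 h with compound, concentrations from 1 nM to 10 µM. Hsp70 levels measured against DMSO controls.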

Cerebral cortex neuron [6] = assay: Increase in Hsp70 level in rat primary cortical neurons at 1 nM after 48 hrs relative to control; type: functional, cell-based; how it was run: as §3
[7] = Cytotoxicity against rat neuronal cells at 10 uM after 72 hrs; type: cell-based; settings: neuron
How it was run: (§4)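 Neuronal cultures given compound alone (10 µM) or DMSO vehicle. Viability read at 24 h and after 72 h. Percentage surviving neurons taken from three separate experiments, mean ± SE.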

LNCaP [8] = assay: Induction of Hsp90 protein in LNCap cells expressing mutated androgen receptor at 10 nM; type: functional, cell-based; settings: Homo sapiens
How it was run: (§5)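 LNCaP prostate cancer cells, which carry a mutated androgen receptor, exposed to compound from 10 nM upward. Hsp90 induction and loss of client proteins AR and AKT assessed.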

LNCaP [9] = assay: Degradation of Hsp90 client protein androgen receptor in LNCap cells upto 1 uM; type: functional, cell-based; settings: Homo sapiens; how it was run: as §5
LNCaP [10] = assay: Degradation of Hsp90 client protein AKT in LNCap cells upto 1 uM; type: functional, cell-based; settings: Homo sapiens; how it was run: as §5
BMEC = assay: Permeability across BMECs; type: ADME, cell-based, Bos taurus; settings: cattle, TDE = time-dependent effect
How it was run: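 Primary bovine BMEC monolayers mounted in a side-by-side diffusion chamber. Compound in the receiving chamber sampled over time, up to 90 min.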

[11] = Cytotoxicity against rat neuronal cells at 10 uM after 24 hrs; type: cell-based; settings: neuron; how it was run: as §4
SK-BR-3 [12] = assay: Antiproliferative activity against SKBR3 cells; type: functional, cell-based; settings: Homo sapiens; how it was run: as §1
MCF7 [13] = assay: Antiproliferative activity against MCF7 cells; type: functional, cell-based; settings: Homo sapiens; how it was run: as §1

| SMILES | Activity (SK-BR-3 [1]) | Activity (MCF7 [2]) | Activity (Cortical neurone [3]) | Activity (Cortical neurone [4]) | Activity (Cerebral cortex neuron [5]) | Activity (Cerebral cortex neuron [6]) | Activity [7] | Activity (LNCaP [8]) | Activity (LNCaP [9]) | Activity (LNCaP [10]) | Activity (BMEC) | Activity [11] | Activity (SK-BR-3 [12]) | Activity (MCF7 [13]) |
| --- | --- | --- | --- | --- | --- | --- | --- | --- | --- | --- | --- | --- | --- | --- |
| CO[C@H]1[C@H](O)[C@@H](O)[C@H](Oc2ccc3cc(NC(C)=O)c(=O)oc3c2)OC1(C)C | inactive | inactive | Active | Active | Active | Active | Not Active | Active | inactive | inactive | tde |  |  |  |
| COC1=C2C[C@@H](C)C[C@H](OC)[C@H](O)[C@@H](C)/C=C(\C)[C@H](OC(N)=O)[C@@H](OC)/C=C\C=C(/C)C(=O)NC(=CC1=O)C2=O [GELDANAMYCIN] |  |  |  |  |  |  |  |  |  |  |  | Active | Dose-dependent effect | Dose-dependent effect |
